How the values were obtained:
[1] = Compound concentration required to reduce the cell proliferation of Wild type and Drug- resistant human nasopharyngeal carcinoma KB cells by 50%; format: functional, cell-based
In short: (§1)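 Cells seeded at 5 × 10^4 cells/mL, adhered 16 h, exposed to serial drug dilutions; MTT after 4 days. IC50 by linear regression versus untreated controls; mean ± SD of three independent determinations.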

[2] = Compound concentration required to reduce the cell proliferation of Wild type and drug-resistant KB subclones passaged in the presence of etoposide 7 uM by 50%; format: functional; settings: Homo sapiens; in short: as §1
[3] = Compound concentration required to reduce the cell proliferation of Wild type and Drug- resistant KB subclones passaged in the presence of doxorubicin 0.09 uM by 50%; format: functional; settings: Homo sapiens; in short: as §1
[4] = Effect on the proliferation wild-type and drug-resistant KB subclones passaged uM; format: functional, Homo sapiens; in short: as §1
[5] = Effect on the proliferation Wild -type and Drug- resistant KB subclones passaged in the presence of vincristine 0.02 uM; format: functional, Homo sapiens; in short: as §1
CCRF-SB [6] = assay: Compound concentration required to reduce the cell proliferation of human acute B-lymphoblastic leukemia CCRF-SB cells by 50%, using MTT method.; format: functional, cell-based
In short: (§2)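 Leukemia/lymphoma cells in exponential growth resuspended at 1 × 10^5 cells/mL in RPMI 1640 (10% FCS, antibiotics) with serial dilutions of drug (DMSO stock 200 µM diluted in medium). Viability by MTT after 96 h at 37 °C, 5% CO2. Growth expressed as % of untreated controls; IC50 by linear regression. Controls underwent ≥3 rounds of multiplication. Mean of three independent determinations.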

CCRF-CEM [7] = assay: Compound concentration required to reduce the cell proliferation of human acute T-lymphoblastic leukemia CCRF-CEM cells by 50%, using MTT method.; format: functional, cell-based; in short: as §2
HeLa = assay: Compound concentration required to reduce the cell proliferation of cervix carcinoma Hela cells by 50%, using MTT method.; format: functional, cell-based; settings: Homo sapiens
In short: (§3)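 Solid-tumor cells in exponential growth seeded at 5 × 10^4 cells/mL in their own medium with 10% FCS, allowed to adhere 16 h, then serially diluted drug added (DMSO stock 200 µM diluted in medium). MTT viability read 4 days later, 37 °C, 5% CO2. IC50 by linear regression from % of untreated control growth. Three independent determinations.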

HEp-2 [8] = assay: Compound concentration required to reduce the cell proliferation of larynx carcinoma cells by 50%, using MTT method.; format: functional, cell-based; settings: Homo sapiens; in short: as §3
MT4 [9] = assay: Compound concentration required to reduce the cell proliferation of human CD4+T cells by 50%, using MTT method.; format: functional, cell-based; in short: as §2
ACHN = assay: Antitumor activity against human renal adenocarcinoma ACHN cells; format: functional, cell-based; in short: as §3
CCRF-SB [10] = assay: Antitumor activity against human acute B-lymphoblastic leukemia CCRF-SB cells; format: functional, cell-based; in short: as §2
CCRF-CEM [11] = assay: Antitumor activity against human acute T-lymphoblastic leukemia CCRF-CEM cells; format: functional, cell-based; in short: as §2
CRL-7065 cell line = assay: Antitumor activity against human foreskin fibroblasts CRL7065 cells; format: functional, cell-based; in short: as §3
C8166 = assay: Antitumor activity against […] human acute T-lymphoblastic leukemia C8166 cells; format: functional, cell-based; in short: as §2
DU-145 = assay: Antitumor activity against human prostate carcinoma DU145 cells; format: functional, cell-based; in short: as §3
G-361 = assay: Antitumor activity against human skin melanoma G-361 cells; format: functional, cell-based; in short: as §3
HEp-2 [12] = assay: Antitumor activity against larynx carcinoma Hep-2 cells; format: functional, cell-based; settings: Homo sapiens; in short: as §3
HT-29 = assay: Antitumor activity against human colon adenocarcinoma HT-29 cells; format: functional, cell-based; in short: as §3
HepG2 = assay: Antitumor activity against human hepatocellular carcinoma HepG2 cells; format: functional, cell-based; in short: as §3
[13] = Effect on the proliferation Wild -type and Drug- resistant KB subclones passaged uM; format: functional, Homo sapiens; in short: as §1
MT4 [14] = assay: Antitumor activity against human CD4+T cells expressing the TAT gene of HTLV-1 MT-4 cells; format: functional, cell-based; in short: as §2
MT4 [15] = assay: Antitumor activity against […] human acute T-lymphoblastic leukemia MT-4 cells; format: functional, cell-based; in short: as §2
[16] = (§4) Cytotoxicity for Peripheral blood Lymphocytes; format: functional; settings: Homo sapiens
In short: (§5)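 Human PBL from HIV-negative donors, isolated on Ficoll-Hypaque. Resting cells (1 × 10^6/mL) exposed up to 3 days to serial drug dilutions, washed, PHA-stimulated 24 h, diluted to 1 × 10^5/mL with PHA and IL-2, viability read after 6 days at 37 °C. Alternatively, PBL stimulated with PHA (2.5 µg/mL) 24 h, then grown with PHA, IL-2 (50 U/mL) and drug, and viable cells counted at day 6. Mean ± SD, three experiments.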

[17] = as §4; format: functional; settings: Homo sapiens; in short: as §5; remark: listed apart in the source
Raji = assay: Antitumor activity against human Burkitt lym phoma Raji cells; format: functional, cell-based; in short: as §2
SK-MEL-28 = assay: Antitumor activity against human skin melanoma […] cells; format: functional, cell-based; in short: as §3
SK-MES-1 = assay: Antitumor activity against human lung squamous carcinoma SK-MES-1 cells; format: functional, cell-based; in short: as §3
Lymphoblastoid cell = assay: Cytotoxicity for lymphoblastoid cell lines; format: functional; settings: Homo sapiens

**Q.** What does the source list for `COc1cc([C@@H]2c3cc4c(cc3[C@@H](O[C@@H]3O[C@@H]5CO[C@@H](C)O[C@H]5[C@H](O)[C@H]3O)[C@H]3COC(=O)[C@H]23)OCO4)cc(OC)c1O` [ETOPOSIDE]?
**A.** IC50 [1]: 600 nM; IC50 [2]: > 20000 nM; IC50 [3]: > 20000 nM; IC50 [4]: 6.2 µM

**Q.** What does the source list for `CC[C@]1(O)C[C@H]2CN(CCc3c([nH]c4ccccc34)[C@@](C(=O)OC)(c3cc4c(cc3OC)N(C=O)[C@H]3[C@@](O)(C(=O)OC)[C@H](OC(C)=O)[C@]5(CC)C=CCN6CC[C@]43[C@@H]65)C2)C1` [VINCRISTINE]?
**A.** IC50 [1]: 6 nM; IC50 [2]: 50 nM; IC50 [3]: 700 nM; IC50 [5]: 200 nM

**Q.** Which results are given for `CC(=O)Nc1cc2nc3ccccc3oc-2cc1=O`?
**A.** IC50 (CCRF-SB [6]): 3.6 µM; IC50 (CCRF-CEM [7]): > 50 µM; IC50 (HeLa): 8.2 µM; IC50 (HEp-2 [8]): 1.4 µM; IC50 (MT4 [9]): 9.5 µM

**Q.** With `COc1cccc2c1C(=O)c1c(O)c3c(c(O)c1C2=O)C[C@@](O)(C(=O)CO)C[C@@H]3O[C@H]1C[C@H](N)[C@H](O)[C@H](C)O1` [DOXORUBICIN] as the compound, how does the IC50 (ACHN) read?
**A.** Its IC50 is 40 nM.

**Q.** And the IC50 (CCRF-SB [10])?
**A.** Its IC50 is 30 nM.

**Q.** And the IC50 (CCRF-CEM [11])?
**A.** The IC50 was 20 nM.

**Q.** And the IC50 (CRL-7065 cell line)?
**A.** Its IC50 is 500 nM.

**Q.** And the IC50 (C8166)?
**A.** Its IC50 is 20 nM.

**Q.** What about the IC50 (DU-145) of the same compound?
**A.** The IC50 was 30 nM.

**Q.** What about the IC50 (G-361) of the same compound?
**A.** The IC50 was 90 nM.

**Q.** What about the IC50 (HEp-2 [12]) of the same compound?
**A.** The IC50 was 40 nM.

**Q.** And the IC50 (HT-29)?
**A.** Its IC50 is 150 nM.

**Q.** What about the IC50 (HepG2) of the same compound?
**A.** Its IC50 is 120 nM.

**Q.** What about the IC50 [1] of the same compound?
**A.** Its IC50 is 60 nM.

**Q.** And the IC50 [2]?
**A.** Its IC50 is 2800 nM.

**Q.** And the IC50 [3]?
**A.** The IC50 was 1800 nM.

**Q.** And the IC50 [13]?
**A.** Its IC50 is 400 nM.

**Q.** And the IC50 (MT4 [14])?
**A.** Its IC50 is 10 nM.

**Q.** What about the IC50 (MT4 [15]) of the same compound?
**A.** Its IC50 is 10 nM.

**Q.** What about the CC50 [16] of the same compound?
**A.** Its CC50 is 90 nM.

**Q.** What about the CC50 [17] of the same compound?
**A.** The CC50 was 40 nM.

**Q.** And the IC50 (Raji)?
**A.** The IC50 was 30 nM.

**Q.** And the IC50 (SK-MEL-28)?
**A.** The IC50 was 60 nM.

**Q.** What about the IC50 (SK-MES-1) of the same compound?
**A.** Its IC50 is 30 nM.

**Q.** What about the CC50 (Lymphoblastoid cell) of the same compound?
**A.** The CC50 was 20 nM.

**Q.** For `O=c1ccc2nc3ccccc3oc-2c1`, which IC50 (CCRF-SB [6]) is on record?
**A.** The IC50 was 9 µM.

**Q.** And the IC50 (CCRF-CEM [7])?
**A.** Its IC50 is 19 µM.

**Q.** And the IC50 (HeLa)?
**A.** Its IC50 is 13 µM.

**Q.** And the IC50 (HEp-2 [8])?
**A.** The IC50 was 14.2 µM.

**Q.** What about the IC50 (MT4 [9]) of the same compound?
**A.** Its IC50 is 11 µM.

— ChEMBL document CHEMBL1135654, “Antitumor agents. 1. Synthesis, biological evaluation, and molecular modeling of 5H-pyrido[3,2-a]phenoxazin-5-one, a compound with potent antiproliferative activity” (J Med Chem, 2002)
